Results as given in ChEMBL document CHEMBL4311965, “Antimicrobial activity of amphipathic α,α-disubstituted β-amino amide derivatives against ESBL - CARBA producing multi-resistant bacteria; effect of halogenation, lipophilicity and cationic character” (Eur J Med Chem, 2019).

Experiment: Drug metabolism in Sprague-Dawley rat liver microsomes assessed as CYP450-mediated 4-[2-(aminomethyl)-3-[3,5-bis(trifluoromethyl)phenyl]-2-(4,5-dihydrooxazol-3-ium-2-yl)propyl]-2,6-bis(trifluoromethyl)phenol formation incubated up to 3 hrs in presence of NADPH regenerating system by RP-HPLC-MS analysis
Type: ADME
Procedure, shortened: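 Substrate at 1 µL of 100 µM aqueous stock in 100 mM potassium phosphate, pH 7.4, with NADPH regenerating system. Pooled male Sprague–Dawley rat liver microsomes (20 mg/mL stock) added, then incubated at 37 °C. Sampled at 0–180 min and quenched with cold methanol containing propranolol internal standard. Analysed by RP-HPLC–HRMS in positive ESI mode. Metabolites confirmed by HCD MS2. Triplicate incubations.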

For NCCNC(=O)C(CN)(Cc1cc(C(F)(F)F)cc(C(F)(F)F)c1)Cc1cc(C(F)(F)F)cc(C(F)(F)F)c1, the Drug metabolism was “Metabolite_Notdetected”.
